Measurements as given in ChEMBL document CHEMBL4627292, “Diarylheptanoids with NO production inhibitory activity from Amomum kravanh” (Bioorg Med Chem Lett, 2020).

Experiments:
[1] = Cytotoxicity against mouse RAW264.7 cells assessed as cell survival at 100 uM after 24 hrs by MTT assay relative to control; type: cell-based; conditions: read-out: Activity
How it was run: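 RAW264.7 seeded 5 × 10^3/well for 24 h at 37 °C, 5% CO2. Samples dissolved in DMSO and diluted in DMEM to final 100 μM with 1% DMSO; 1% DMSO as solvent control, cell-free medium as blank. After 24 h, MTT added for 4 h; medium removed, formazan dissolved in DMSO, absorbance read at 490 nm. % inhibition computed relative to solvent control after blank subtraction.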

RAW264.7 = test: Antiinflammatory activity in mouse RAW264.7 cells assessed as inhibition of LPS-induced nitric oxide production preincubated for 1 hr followed by LPS stimulation and measured after 24 hrs by Griess reagent based assay; type: functional, cell-based

Row | SMILES | IC50 (RAW264.7) [µM] | viability at 24 h, 100 µM [1] [%]
1 | COc1cc(C[C@@H](O)[C@@H]2C[C@@H](O)[C@@H](c3ccc(O)c(OC)c3)[C@H](c3ccc(O)c(OC)c3)O2)ccc1O | > 50 | > 90
2 | COc1cc(C[C@@H](O)[C@H]2C[C@H](O)[C@@H](c3ccc(O)c(OC)c3)[C@H](c3ccc(O)c(OC)c3)O2)ccc1O | > 50 | > 90
3 | COc1cc(CC[C@H]2C[C@H](O)[C@H](O)[C@@H](c3ccc(O)c(OC)c3)O2)ccc1O | > 50 | > 90
4 | COc1cc(C(=O)C[C@H]2C[C@H](O)C[C@@H](c3ccc(O)c(OC)c3)O2)ccc1O | > 50 | > 90
5 | COc1cc(C[C@H](O)[C@@H]2C[C@@H](O)C[C@H](c3ccc(O)c(OC)c3)O2)ccc1O | > 50 | > 90

The next compounds have a lower IC50 (RAW264.7) than those just listed; values first:

Row | IC50 (RAW264.7) [µM] | SMILES | viability at 24 h, 100 µM [1] [%]
6 | 21.8 | COc1cc(CC[C@H]2C[C@H](O)[C@@H](O)[C@@H](c3ccc(O)c(OC)c3)O2)ccc1O | > 90
7 | 17.4 | COc1cc(C(=O)C[C@H]2C[C@@H](O)C[C@@H](c3ccc(O)c(OC)c3)O2)ccc1O | > 90
8 | 26.5 | COc1cc(C[C@H]2O[C@@H](CC(=O)c3ccc(O)c(OC)c3)C[C@H]2O)ccc1O | > 90
9 | 23.6 | COc1cc(C[C@@H](O)[C@@H]2C[C@@H](O)[C@@H](c3cc(OC)c(O)c(OC)c3)[C@H](c3ccc(O)c(OC)c3)O2)ccc1O | > 90
10 | 32.5 | C[C@@H]1C[C@H]2[C@@H]3CCC4=CC(=O)C=C[C@]4(C)[C@@]3(F)[C@@H](O)C[C@]2(C)[C@@]1(O)C(=O)CO [DEXAMETHASONE] | –
